Activity calls are given as the source filed them. The rule behind the calls is not given here.
What was measured:
[1] = system: HeLa; experiment: Effect on Bcl2 protein expression in human HeLa cells at 0.25 to 0.5 uM after 24 hrs by Western blot analysis; format: functional, cell-based
Procedure, shortened: (§1)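 HeLa cells treated for 24 or 48 h were washed in cold PBS and lysed on ice for 30 min. Lysates were cleared at 15,000 × g, run on SDS-PAGE and blotted. Membranes were probed 2 h at room temperature with antibodies to the target protein, then peroxidase secondary and ECL. Blots were reprobed for β-actin as loading control.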

[2] = system: L1210; experiment: Antiproliferative activity against mouse L1210 cells after 2 days by coulter counter analysis; format: functional, cell-based; details: L1210, 48 h
Procedure, shortened: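 Cells suspended at 300,000–500,000 cells/mL and mixed 1:1 with diluted compound. Incubated at 37 °C for two days, then counted with a Coulter counter. IC50 is the concentration inhibiting proliferation by 50%, as mean ± SE from dose-response curves of at least three independent experiments.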

[3] = system: HeLa; experiment: Induction of apoptosis in human HeLa cells assessed as loss of mitochondrial membrane potential after 24 to 48 hrs by JC1 staining-based flow cytometric analysis; format: functional, cell-based
Procedure, shortened: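 After 24 or 48 h treatment, HeLa cells were trypsinized and resuspended in HBSS with JC-1 (1 µM). Incubated 10 min at 37 °C, washed, and read by flow cytometry for red (590 nm) aggregate versus green (530 nm) monomer. Mean ± SEM of three experiments.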

[4] = system: HeLa; experiment: Induction of apoptosis in human HeLa cells assessed as increase in hypodiploid DNA content at subG1-phase after 24 hrs by flow cytometric analysis relative to untreated control; format: functional, cell-based
Procedure, shortened: (§2)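 HeLa cells treated for 24 h over 0.06–0.5 µM. Cells fixed in ice-cold 70% ethanol, lysed with buffer containing RNase A and 0.1% Triton X-100, and stained with PI. DNA content read by flow cytometry, including the sub-G1 fraction. Mean ± SEM of three independent experiments.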

[5] = species on record: Bos taurus; experiment: Displacement of [3H]colchicine from bovine brain tubulin at 5 uM by DEAE-cellulose filter method
Procedure, shortened: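 Inhibition of [³H]colchicine binding to bovine brain tubulin. Reaction mixtures held 1 µM tubulin, 5 µM [³H]colchicine and 5 µM test compound.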

[6] = system: MOLT-4; experiment: Antiproliferative activity against human MOLT4 cells after 2 days by coulter counter analysis; format: functional, cell-based; details: MOLT-4, 48 h
[7] = system: CCRF-CEM; experiment: Ratio of IC50 for vinblastine-resistant human CEM/VBL100 cells to IC50 for human CEM cells; format: functional
[8] = system: Mus musculus; experiment: Toxicity in nude BALB/c mouse xenografted with human HT-29 cells assessed as organism mortality at 100 mg/kg, ip administered 3 times per week for 1 week measured on day 7; format: organism-based; set-up: dose 100 mg/kg, route intraperitoneal; details: in vivo, 168 h
Procedure, shortened: (§3)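 HT-29 cells in log phase, suspended at 1 × 10⁷ cells/mL in serum-free RPMI 1640, 0.2 mL injected subcutaneously into the back of nude mice. At about 300 mm³, mice were randomised to vehicle or treatment groups (six per group). The compound was given in DMSO by i.p. injection at 0.01 mL/g body weight. Body weight was recorded on set days; mice were euthanised after 23 days.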

[9] = system: HeLa; experiment: Induction of cell cycle arrest at G2/M phase in human HeLa cells assessed as decrease in cyclin B1 expression at 0.25 to 5 uM after 48 hrs by Western blot analysis; format: functional, cell-based; procedure, shortened: as §1
[10] = system: HeLa; experiment: Induction of apoptosis in human HeLa cells assessed as accumulation of late apoptotic cells after 24 hrs by Annexin-V-FITC/propidium iodide staining-based flow cytometric analysis; format: functional, cell-based
Procedure, shortened: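 HeLa cells treated for 24 or 48 h, then labelled with annexin-V-FITC and PI. Analysed by flow cytometry with excitation at 488 nm and emission at 525 nm (FITC) and 585 nm (PI). Quadrants scored as live, early apoptotic, late apoptotic or necrotic. Mean ± SEM of four independent experiments.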

[11] = system: HeLa; experiment: Induction of apoptosis in human HeLa cells assessed as ROS production at 0.25 to 5 uM after 24 to 48 hrs by H2-DCFDA-staining-based flow cytometric analysis; format: functional, cell-based
Procedure, shortened: (§4)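 HeLa cells treated 24 or 48 h, trypsinized and resuspended in HBSS containing HE (2.5 µM) or H₂DCFDA (0.1 µM). Incubated 10 min at 37 °C, resuspended in HBSS, and ROS read by flow cytometry. Mean ± SEM of three independent experiments.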

[12] = system: Mus musculus; experiment: Toxicity in nude BALB/c mouse xenografted with human HT-29 cells assessed as weight changes at 100 mg/kg, ip administered 3 times per week for 1 week; format: organism-based; set-up: dose 100 mg/kg, route intraperitoneal; details: in vivo, 168 h; procedure, shortened: as §3
[13] = system: HT-29; experiment: Cytotoxicity against human HT-29 cells; format: functional, cell-based
[14] = system: LoVo; experiment: Antiproliferative activity against human LoVo cells after 72 hrs by MTT assay; format: functional, cell-based
Procedure, shortened: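 Cells seeded at 8 × 10³ per well in complete medium and exposed to a range of compound concentrations at 37 °C for 72 h. Viability read by MTT test. IC50 taken as the concentration inhibiting proliferation by 50%.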

[15] = system: HT-29; experiment: Antitumor activity against human HT-29 cells xenografted in BALB/c nude mouse assessed as reduction in tumor mass at 100 mg/kg, ip administered 3 times per week for 1 week; format: functional, organism-based; set-up: dose 100 mg/kg
[16] = system: HeLa; experiment: Induction of apoptosis in human HeLa cells assessed as ROS production at 0.25 to 5 uM after 24 to 48 hrs by hydroethidine-staining-based flow cytometric analysis; format: functional, cell-based; procedure, shortened: as §4
[17] = system: HeLa; experiment: Induction of apoptosis in human HeLa cells assessed as decrease in Bcl2 protein expression at 0.25 to 0.5 uM after 48 hrs by Western blot analysis; format: functional, cell-based; procedure, shortened: as §1
[18] = system: HeLa; experiment: Cell cycle arrest in human HeLa cells assessed as decrease in cell accumulation in S phase at 0.5 uM after 24 hrs by propidium iodide staining-based flow cytometry; format: functional; procedure, shortened: as §2
[19] = system: HeLa; experiment: Cell cycle arrest in human HeLa cells assessed as decrease in cell accumulation in G1 phase after 24 hrs by propidium iodide staining-based flow cytometry; format: functional; procedure, shortened: as §2

Structure (SMILES): COc1cc(C(=O)c2sc(N3CCCC3)nc2N)cc(OC)c1OC
- Activity [1]: inactive
- IC50 [2]: 370 nM
- Activity [3]: Dose-dependent effect
- Activity [4]: Dose-dependent effect
- inhibition [5]: 67%
- IC50 [6]: 260 nM
- Ratio IC50 [7]: 0.2
- Activity [8]: Toxic
- Activity [9]: inactive
- Activity [10]: Dose-dependent effect
- Activity [11]: Active
- Activity [12]: Non-toxic
- IC50 [13]: 20 nM
- IC50 [14]: 100 nM
- Activity [15]: Active
- Activity [16]: Active
- Activity [17]: Active
- Activity [18]: Active
- Activity [19]: Dose-dependent effect

Reference: ChEMBL document CHEMBL1914330 (Eur J Med Chem, 2011)
